# NadD block: NadD (S. aureus) enzyme inhibition; 360,000 compounds, 0.78% hits; inhibition, % at 20 µM; purified NadD enzyme, colorimetric absorbance read-out; in the data active means inhibition above about 26%
# VIM-2 inh: blocks Pseudomonas aeruginosa VIM-2 metallo-beta-lactamase; purified VIM-2, nitrocefin hydrolysis, epi-absorbance fluorescence; inhibition, % at 5.6 µM; 290,000 compounds, 0.89% hits;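 active means inhibition above the mean of all tested compounds plus 3 SD, cutoff set per screening run, cut at about 7.5% in these data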;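 further: red hydrolysis product quenches plate fluorescence so inhibitors raise well fluorescence; 0% = enzyme with DMSO and 100% = DMSO without enzyme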
# core dimer inh: HCV core protein dimerization inhibition. TR-FRET GST/Flag-core106 dimerization, 1536-well. inhibition, % at 5 µM. 300,000 compounds, 0.33% hits;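 active means inhibition above the mean of all tested compounds plus 3 SD, set per screening campaign, cut at about 45% in these data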
#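 System: GST-tagged and Flag-tagged HCV core protein residues 1-106 / Input: core106 proteins, GST 13.5 nM and Flag 17 nM / Buffer or medium: KF-containing HEPES buffer, pH 7.45, DTT, CHAPS, BSA / Probe or stimulus: Eu-anti-GST and XL665-anti-Flag labelled anti-tag antibodies / Schedule: 4 h, 22.5 °C incubation / Technique: TR-FRET 671 and 617 nm emission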
# IMP-1 inhibitor: inhibitors of Pseudomonas aeruginosa IMP-1 metallo-beta-lactamase. purified IMP-1, nitrocefin hydrolysis, epi-absorbance fluorescence. inhibition, % at 5.6 µM. 290,000 compounds, 0.45% hits;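 active means inhibition above the mean plus 3 SD of all compounds in the same screening run, cut at about 4.5% in these data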;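 further: 0% = IMP-1 with DMSO and 100% = DMSO wells lacking enzyme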
#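 system = purified recombinant IMP-1 beta-lactamase | amount = 0.2 nM IMP-1, as dispensed | medium = HEPES buffer pH 7.1 with ZnSO4 and Brij 35 | times = 25 °C, 15 min preincubation, 25 min reaction | detection = plate fluorescence quenching by hydrolysis product, ex 480/em 530 nm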
# * marks the source's active call; other numbers are inactive results; / = no result given. The list is not random: actives were taken first. Their share in the collection is about 1.9%.
SMILES,NadD block,VIM-2 inh,core dimer inh,IMP-1 inhibitor
CCN(CC)S(=O)(=O)N1CCC(C(=O)NCCN2CCOCC2)CC1,-2,-3,-1,-3
CC(Sc1nnc(NC2CCCCC2)s1)C(=O)Nc1ccc2c(c1)C(=O)c1ccccc1C2=O (stereo not drawn),38*,-3,33,-5
CCOc1cc2c(C#N)c(N3CCNCC3)nc(N)c2c(N)n1,26,8.7*,-11,-2
CCn1cc(C(=O)NC(C)C)c(=O)c2cc(F)c(N3CCN(C(=O)c4ccco4)CC3)cc21,3,-1,-10,-5
CCC(C)N(C(=O)Cn1c(=O)cnc2ccccc21)C1CCS(=O)(=O)C1 (stereo not drawn),0,/,0,/
Cc1nc(N(C)C)c2sc(=S)n(C)c2n1,6,7.9*,2,-2
O=C(O)CCN1C(=O)/C(=C/c2cn(-c3ccccc3)nc2-c2cccs2)SC1=S,31*,0,/,-4
CCN(CC)CCCNC(=O)c1cn(CC)c2cc(N3CCN(C(=O)c4ccco4)CC3)c(F)cc2c1=O,6,12*,-10,-3
Cc1ccc(C(=O)Nc2nnc(CC(=O)N/N=C/c3ccc(O)c(O)c3)s2)cc1,37*,0,-16,1
CCNc1nc(NCC)nc(OCCOC(=O)c2ccccc2)n1,4,1,0,-1
COc1ccc(-n2c(-c3ccccc3)nc(=S)c3c2CCCC3)cc1,4,-1,77*,-2
Cc1cccc(NC(=O)c2cccc(Cn3cc(Br)c([N+](=O)[O-])n3)c2)c1C,-3,-1,2,-3
COc1ccc2oc(=O)c(/C(C)=N/Nc3nc(-c4cc(C)ccc4C)cs3)cc2c1,28,-1,56*,-3
O=C(Nc1ccccn1)NC1CCCCC1,-3,1,-6,4.7*
COC(=O)CSc1nc2nc(-c3cccs3)cc(C(F)(F)F)c2c(=O)[nH]1,0,12*,-1,0
c1ccc(-c2noc(-c3ccco3)n2)nc1,-1,-5,4,0
O=[N+]([O-])c1cccc(COc2ccccc2CN2CCCCC2)c1,2,/,/,/
c1cc(Nc2cccc3nccnc23)c2nccnc2c1,2,8.6*,-11,-2
Cc1cc(NC(=O)c2cc(-c3ccccc3C)nc3ccccc23)no1,4,-3,16,-3
COc1ccccc1-c1cccc([C@@H]2C[C@H]3[C@H](CON3C)CN2C)c1,1,/,/,/
COc1cccc(-c2cnc(C(O)c3ccc(Cl)c(Cl)c3)[nH]2)c1 (stereo not drawn),0,/,/,/
COc1ccc2c(c1)c(=O)oc1cc(OCC(=O)N3CCc4ccccc4C3)ccc12,33*,3,19,1
COc1cc(C(=O)OCC(=O)NCc2ccco2)cc(OC)c1OC,-3,-1,21,-2
COc1cccc(NC(=O)CN(C)C(=O)CCc2nc3sc4c(c3c(=O)[nH]2)CCCC4)c1,4,1,49*,-1
O=C(CCNC(=O)C1CCN(S(=O)(=O)c2ccc(F)cc2)CC1)NCc1ccccn1,1,/,/,/
SMILES,NadD block,VIM-2 inh,core dimer inh,IMP-1 inhibitor
CCCCN(CC)CCNC(=O)CCC(=O)Nc1ccc2nc(N3CCN(C)CC3)cc(C)c2c1,-11,7.8*,-5,-1
CCc1nc(N[C@@H](Cc2c[nH]c3ccccc23)C(=O)O)c2oc3ccccc3c2n1,8,-1,0,-3
N#Cc1cccc(NC(=O)CSc2ccc3c4c(cccc24)C(=O)c2ccccc2-3)c1,13,-1,67*,-1
CC(C)(C)c1ccc(S(=O)(=O)/N=C2\C=C(NS(=O)(=O)c3ccccc3)C(=O)c3ccccc32)cc1,40*,-5,43,-5
CCOc1ccc(-c2cc(C(=O)OC)[nH]n2)cc1,-1,-1,-4,0
O=C(O)CCC(=O)Nc1ccc(/C=C/C(=O)C2CC2)cc1,1,1,-1,-6
N#CC1(NC(=O)COC(=O)/C=C/c2ccc3ccccc3n2)CCCCC1,-1,0,48*,-2
O=C1Nc2c(Cl)cccc2C1=O,4,/,/,/
O=C(OC(C(=O)Nc1ccc([N+](=O)[O-])cc1Br)c1ccccc1)c1ccccc1 (stereo not drawn),-9,-3,5,-1
Cc1c(C(=O)NCc2ccc(F)cc2)sc(=O)n1Cc1ccccc1,-4,/,/,/
COc1nccnc1NS(=O)(=O)c1ccc(NCc2ccccc2O)cc1,-2,-2,-1,0
COc1ccc(CNC(=O)c2c(C)oc3c2C(=O)c2ccccc2C3=O)cc1,-1,-2,25,-3
CN1C(=O)Cc2cc(S(=O)(=O)Nc3ccc(N4CCOCC4)cc3)ccc21,6,-3,19,-3
CCOc1ccc2oc(C(=O)NNC(=O)c3ccccc3O)c(C)c2c1,3,/,1,/
CC(=O)c1ccc(NC(=O)c2cccc(NC(=O)c3ccccc3)c2)cc1,-5,-1,-11,7.2*
CN(C)C(=S)Nc1cccc(-c2n[nH]c(=S)o2)c1,7,-2,1,-2
CCCN(CCC)C(=O)c1ccc2c(=O)n(Cc3ccco3)c(=S)[nH]c2c1,-4,-4,6,-4
Cc1ccc(-c2nn(-c3ccccc3)cc2/C=C2\SC(=S)N(CC(=O)O)C2=O)cc1,41*,-2,21,-1
Cc1ccc(NS(=O)(=O)c2cc([N+](=O)[O-])ccc2NNC(=S)Nc2cccc(Cl)c2)c(C)c1,46*,-3,13,-2
Cc1occc1C(=O)N1CCN(C(c2ccccc2)c2ccccc2)CC1,5,-2,10,-3
Cc1c(C)c2ccc(OCC(=O)N3CCN(c4ccccc4)CC3)cc2oc1=O,-12,3,6,-2
O=C(Nc1nccs1)C1CCCN(S(=O)(=O)c2cccnc2)C1 (stereo not drawn),4,0,3,4.8*
COc1ccc(NC(=O)[C@H](C)NC(=O)C2CCN(S(=O)(=O)c3ccc(OC)cc3)CC2)cc1,-4,-1,-2,-1
O=C(COc1cc2oc(=O)cc(-c3ccccc3)c2cc1Cl)NCc1ccccn1,1,0,7,-4
CCC(C)NCCOc1ccc(Br)cc1 (stereo not drawn),-3,-3,-4,-2
COc1ccc2c(c1)C1C=CCC1C(c1cc3c(cc1Br)OCO3)N2 (stereo not drawn),44*,-4,28,-1
Oc1ccc(C23CC4CC(CC(C4)C2)C3)cc1O,35*,-2,-10,-5
COc1ccc(NC(=O)Nc2nnc(-c3ccncc3)s2)cc1,9,-3,-2,-4
c1ccc2c(c1)CCN2CCN1CCc2ccccc21,24,-1,-2,0
COc1ccc(-n2c(-c3cccc(OC)c3)nc(=S)c3c2CCCC3)cc1,2,2,66*,-1

# Assay outcomes from PubChem.
